{"source": "paper PMC3806199", "about": "(Nature communications, 2013)", "key": {"[1]": {"test_system": "interscapular BAT", "assay": "FDG PET/CT imaging of BAT metabolic activity", "type": "in vivo, mouse", "conditions": "versus cold-acclimated mice"}, "[2]": {"test_system": "BAT", "assay": "NIR fluorescence imaging", "type": "in vivo, mouse", "conditions": "100 nmol iv, 1 hr, IRDye800 conjugate", "method_in_brief": "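Subjects were 6-week-old C57BL/6 males, n=3 per group, with experiments done twice. Mice were pre-housed at 6 °C or RT, with propranolol where indicated. IRDye800-conjugated test peptide or a control WAT-homing peptide was given i.v. and circulated 1 h. Interscapular BAT and i.p. WAT were resected and imaged by NIR fluorescence with 785 nm laser excitation. Data are mean ± s.e.m.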"}}, "note": "Bridge positions count the residues as written; N and C are the ends. Ends that are not written are not given here.", "data": [{"compound": "OC[C@H]1O[C@@H](O)[C@H]([18F])[C@@H](O)[C@@H]1O", "note": "[FDG, fluorine-18 deoxyglucose]", "values": [{"measurement": "reduction in FDG uptake by BAT as a result of warm-acclimation", "setting": "[1]", "value": 1.7, "unit": "fold"}]}, {"compound": "CC(C)NCC(O)COc1cccc2ccccc12", "note": "(stereo not drawn) [propranolol]", "values": [{"measurement": "reduction in FDG uptake by BAT, warm-acclimation combined with propranolol treatment", "setting": "[1]; propranolol ip 5 mg/kg", "value": 4.1, "unit": "fold"}]}, {"compound": "CKGGRAKDC (disulfide 1-9 (inferred))", "values": [{"measurement": "accumulation in WAT and BAT (resected tissues)", "setting": "[2]", "value": "accumulation in WAT, but not in BAT"}]}]}
